Results: ChEMBL document CHEMBL3046326, “Screening of dialkoxybenzenes and disubstituted cyclopentene derivatives against the cabbage looper, Trichoplusia ni, for the discovery of new feeding and oviposition deterrents” (J Agric Food Chem, 2007)

Experiments:
Trichoplusia ni [1] = experiment: Oviposition deterrent activity against adult female Trichoplusia ni (cabbage looper) moths introduced along with male moths into oviposition cage containing compound pretreated cabbage leaves assessed as eggs laying on the leaf disks at 0.25% after 48 hr by oviposition choice bioassay; type: functional
In short: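 Choice test with moths from larvae reared on normal diet from neonate to pupation. Pupae were sexed and held separately until emergence. Cabbage leaves were treated with test substance at 0.25% or left as control, and eggs per leaf were counted after 48 h. ODI = [(C − T)/(C + T)] × 100 from egg numbers on control and treated leaves.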

Trichoplusia ni [2] = experiment: Toxicity against third-instar larval stage of Trichoplusia ni (cabbage looper) assessed as mortality at 0.25% measured after 24 hr by contact toxicity bioassay; type: functional
In short: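 Third-instar larvae were sprayed directly with test solution at 0.25% in filter-paper-lined Petri dishes. They were then moved to dishes holding a small piece of artificial diet. Mortality was scored 24 h after spraying. The test applied only to compounds giving >50% feeding deterrence at 50 µg/cm².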

Trichoplusia ni [3] = experiment: Feeding deterrent activity against freshly molted third-instar larval stage of Trichoplusia ni (cabbage looper) after 3 to 5 hr by leaf disk choice bioassay; type: functional, organism-based
In short: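 Choice test: freshly molted third instar larvae, starved 4–5 h, offered two leaf disks, one painted on each side with 10 µL test solution and one with carrier solvent only. Twenty-five larvae per treatment. Ended when ~50% of the control disk was eaten (normally 3–5 h). Consumed areas measured. DC50 derived by linear regression of at least four concentrations (3.12–25 µg/cm²).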

Trichoplusia ni [4] = experiment: Feeding deterrent activity against freshly molted third-instar larval stage of Trichoplusia ni (cabbage looper), Trichoplusia ni at 50 ug/cm'2 after 3 to 5 hr by leaf disk choice bioassay; type: functional
In short: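 Leaf disk choice with freshly molted third instar larvae starved 4–5 h. One disk was painted on each side with 10 µL solution giving 50 µg/cm², the other with carrier solvent. Twenty-five larvae per treatment, stopped at ~50% control disk consumption (3–5 h). Deterrence = [(C − T)/(C + T)] × 100 from consumed areas; mean ± SE, Tukey's test p < 0.05.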

Row | Structure (SMILES) | Activity (Trichoplusia ni [1]) [%] | mortality (Trichoplusia ni [2]) [%] | DC50 (Trichoplusia ni [3]) [microg/cm2] | Activity (Trichoplusia ni [4]) [%]
1 | CCCOc1ccccc1OCCC(C)C | 29.4 | 10 | 32.5 | 66.9
2 | CCCCCCCCCO[C@H]1C=CC[C@H]1CCOCCC(C)C (racemic) |  |  |  | 22
3 | CCCCCCCCCO[C@H]1C=CC[C@H]1CCO (racemic) |  |  |  | 45.2
4 | CCCCO[C@H]1C=CC[C@H]1CCO (racemic) |  |  |  | 41.6
5 | OCC[C@@H]1CC=C[C@@H]1O (racemic) |  |  |  | 36.6
6 | CCCOCC[C@@H]1CC=C[C@@H]1OCCC (racemic) | 41.8 | 37.5 | 32.6 | 66.7
7 | CCCCOCC[C@@H]1CC=C[C@@H]1OCCCC (racemic) | 29.5 | 30 | 29.2 | 76
8 | CC(C)CCOCC[C@@H]1CC=C[C@@H]1OCCC(C)C (racemic) | 47 | 44.8 | 34.4 | 58.6
9 | COCC[C@@H]1CC=C[C@@H]1OC (racemic) |  |  |  | -17.6
10 | CCOCC[C@@H]1CC=C[C@@H]1OCC (racemic) |  |  |  | -17.8
11 | C=CCOc1ccccc1OCC=C [1,2-DIALLYLOXYBENZENE] | 15 | 20 | 22.4 | 70.4
12 | CCCCOc1ccccc1OCCCC [1,2-DIBUTOXYBENZENE] | 19.6 | 10 | 43.8 | 56.4
13 | CCOc1ccccc1OCC [1,2-DIETHOXYBENZENE] |  |  |  | -2.1
14 | CC(C)CCOc1ccccc1OCCC(C)C [1,2-DIISOPENTOXYBENZENE] | 11.5 | 40 | 19.6 | 69.9
15 | COc1ccccc1OC [1,2-DIMETHOXYBENZENE] |  |  |  | 26
16 | CCCOc1ccccc1OCCC [1,2-DIPROPOXYBENZENE] |  |  |  | 26.2
17 | CCOc1cccc(OCC)c1 [1,3-DIETHOXYBENZENE] | 3.4 | 36.7 | 28.7 | 89.4
18 | CC(C)CCOc1cccc(OCCC(C)C)c1 [1,3-DIISOPENTOXYBENZENE] |  |  |  | -12.2
19 | COc1cccc(OC)c1 [1,3-DIMETHOXYBENZENE] |  |  |  | 20.4
20 | CCCOc1cccc(OCCC)c1 [1,3-DIPROPOXYBENZENE] | 33 | 76.7 | 26.8 | 96.9
21 | C=CCOc1ccc(OCC=C)cc1 [1,4-DIALLYLOXYBENZENE] | 14.1 | 16 | 23.9 | 96.9

Row | Structure (SMILES) | Activity (Trichoplusia ni [1]) [%] | mortality (Trichoplusia ni [2]) [%] | DC50 (Trichoplusia ni [3]) [microg/cm2] | Activity (Trichoplusia ni [4]) [%]
22 | CC(C)CCOc1ccc(OCCC(C)C)cc1 [1,4-DIISOPENTOXYBENZENE] |  |  |  | 44
23 | COc1ccc(OC)cc1 [1,4-DIMETHOXYBENZENE] |  |  |  | 9.9
24 | CCCOc1ccc(OCCC)cc1 [1,4-DIPROPOXYBENZENE] | 11.8 | 22.6 | 20.3 | 96
25 | C=CCOc1ccccc1OCCCC [1-allyloxy-2-butoxybenzene] | 66.7 | 23.3 | 30 | 67.8
26 | C=CCOc1ccccc1OCC [1-allyloxy-2-ethoxybenzene] | 66.7 | 23.3 | 30 | 67.8
27 | C=CCOc1ccccc1OC [1-allyloxy-2-methoxybenzene] | 66.7 | 23.3 | 30 | 67.8
28 | C=CCOc1ccccc1OCCCCC [1-allyloxy-2-pentoxybenzene] | 66.7 | 23.3 | 30 | 67.8
29 | C=CCOc1ccccc1OCCC [1-allyloxy-2-propoxybenzene] | 66.7 | 23.3 | 30 | 67.8
30 | C=CCOc1ccc(OCCCC)cc1 [1-allyloxy-4-butoxybenzene] | 16.8 | 10 | 22.6 | 84
31 | C=CCOc1ccc(OCC)cc1 [1-allyloxy-4-ethoxybenzene] | 5.4 | 10 | 27.9 | 82.4
32 | C=CCOc1ccc(OCCC(C)C)cc1 [1-allyloxy-4-isopentoxybenzene] | 18.8 | 7 | 15.7 | 75.1
33 | C=CCOc1ccc(OC)cc1 [1-allyloxy-4-methoxybenzene] | 5.4 | 10 | 27.9 | 82.4
34 | C=CCOc1ccc(OCCC)cc1 [1-allyloxy-4-propoxybenzene] | 5.4 | 10 | 27.9 | 82.4
35 | CCCCCOc1ccccc1OCCCC [1-butoxy-2-pentoxybenzene] | 28.7 | 6.7 | 16.8 | 98
36 | CCCCOc1cccc(OCC)c1 [1-butyloxy-3-ethoxybenzene] | 25.9 | 30 | 14.4 | 84.1
37 | CCCCOc1cccc(OC)c1 [1-butyloxy-3-methoxybenzene] | 25.9 | 30 | 14.4 | 84.1
38 | CCCCCOc1cccc(OCCCC)c1 [1-butyloxy-3-pentoxybenzene] | 25.9 | 30 | 14.4 | 84.1
39 | CCCCOc1cccc(OCCC)c1 [1-butyloxy-3-propoxybenzene] | 25.9 | 30 | 14.4 | 84.1
40 | CCCCOc1ccc(OCC)cc1 [1-butyloxy-4-ethoxybenzene] | 50.1 | 58.1 | 14.5 | 83.4
41 | CCCCOc1ccc(OC)cc1 [1-butyloxy-4-methoxybenzene] | 50.1 | 58.1 | 14.5 | 83.4
42 | CCCCCOc1ccc(OCCCC)cc1 [1-butyloxy-4-pentoxybenzene] | 50.1 | 58.1 | 14.5 | 83.4

Row | Structure (SMILES) | Activity (Trichoplusia ni [1]) [%] | mortality (Trichoplusia ni [2]) [%] | DC50 (Trichoplusia ni [3]) [microg/cm2] | Activity (Trichoplusia ni [4]) [%]
43 | CCCCOc1ccc(OCCC)cc1 [1-butyloxy-4-propoxybenzene] | 50.1 | 58.1 | 14.5 | 83.4
44 | CCCCOc1ccccc1OCC [1-ethoxy-2-butoxybenzene] | 28.7 | 6.7 | 24.1 | 71
45 | CCCCCOc1ccccc1OCC [1-ethoxy-2-pentoxybenzene] | 28.7 | 6.7 | 24.1 | 71
46 | C=CCOc1ccccc1O [1-hydroxy-2-allyloxybenzene] |  |  |  | 31.1
47 | CCCCOc1ccccc1O [1-hydroxy-2-butoxybenzene] |  |  |  | 12
48 | CCOc1ccccc1O [1-hydroxy-2-ethoxybenzene] |  |  |  | -5.3
49 | CCCOc1ccccc1O [1-hydroxy-2-propoxybenzene] |  |  |  | -12
50 | CCOc1cccc(O)c1 [1-hydroxy-3-ethoxybenzene] |  |  |  | -18.7
51 | CC(C)CCOc1cccc(O)c1 [1-hydroxy-3-isopentoxybenzene] |  |  |  | -5.8
52 | COc1cccc(O)c1 [1-hydroxy-3-methoxybenzene] |  |  |  | 44.7
53 | CCCOc1cccc(O)c1 [1-hydroxy-3-propoxybenzene] |  |  |  | 4
54 | CCOc1ccc(O)cc1 [1-hydroxy-4-ethoxybenzene] |  |  |  | 29.8
55 | CC(C)CCOc1ccc(O)cc1 [1-hydroxy-4-isopentoxybenzene] |  |  |  | 29.5
56 | CCCOc1ccc(O)cc1 [1-hydroxy-4-propoxybenzene] |  |  |  | -28
57 | CCCCOc1ccccc1OC [1-methoxy-2-butoxybenzene] |  |  |  | 23.5
58 | CCOc1ccccc1OC [1-methoxy-2-ethoxybenzene] |  |  |  | 23.5
59 | CCCCCOc1ccccc1OC [1-methoxy-2-pentoxybenzene] |  |  |  | 23.5
60 | CCCOc1ccccc1OC [1-methoxy-2-propoxybenzene] |  |  |  | 23.5
61 | COc1ccccc1O [GUAIACOL] |  |  |  | -7.5
62 | COc1ccc(O)cc1 [MEQUINOL] |  |  |  | -26.5
